Data from ChEMBL document CHEMBL4680186, “New azole antifungals with a fused triazinone scaffold” (Eur J Med Chem, 2020).
Active and inactive are the calls of the source. No cut-off for these calls is given here.

Assays:
[1] = test system: Pichia kudriavzevii (Candida krusei); assay: Antifungal activity against fluconazole-resistant Candida krusei CAKR8 assessed as reduction in microbial growth after 24 hrs by resazurin staining based spectrofluorometric method; conditions: CAKR8, 24 h
[2] = test system: Pichia kudriavzevii (Candida krusei); assay: Antifungal activity against fluconazole-resistant Candida krusei CAKR7 assessed as reduction in microbial growth after 24 hrs by resazurin staining based spectrofluorometric method; conditions: CAKR7, 24 h
Candida albicans [3] = assay: Antifungal activity against fluconazole-resistant Candida albicans DSY735 over expression of CDR1/CDR2 assessed as reduction in microbial growth after 24 hrs by resazurin staining based spectrofluorometric method; type: functional
Outline: (§1)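 Broth microdilution in RPMI 1640 with 0.165 M MOPS, 2% glucose and antibiotics; yeast inoculum at 10³ cells mL⁻¹ final. Compounds were dissolved in DMSO (fluconazole in water) and diluted in medium, then incubated 24 h at 37 °C. Viability was read by resazurin fluorescence (ex 550/em 590 nm) after 4 h. MIC was taken as 50% growth inhibition, by linear regression; triplicate experiments.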

Rhizopus arrhizus [4] = assay: Antifungal activity against Rhizopus oryzae RHPOR1 assessed as reduction in microbial growth after 24 hrs by broth microdilution method; type: functional
Outline: (§2)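 CLSI M38 broth microdilution in RPMI 1640 buffered to pH 7.0 with MOPS. Drugs were diluted in DMSO then medium; final range 0.032-16 mg/L. Conidia or sporangiospores came from 7-day potato dextrose agar cultures; diluted (2×) inocula were 0.9×10^4–4.7×10^4 CFU/mL. Incubation at 35 °C, read at 48 h except Zygomycetes at 24 h. MIC read visually as lowest concentration preventing 100% growth; duplicate.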

Nakaseomyces glabratus = assay: Antifungal activity against fluconazole-sensitive Candida glabrata CAGL2 assessed as reduction in microbial growth after 24 hrs by resazurin staining based spectrofluorometric method; type: functional
Outline: (§3)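 Yeasts in RPMI 1640 with 0.165 M MOPS, 2% glucose and antibiotics, final 10³ cells mL⁻¹. Drugs in DMSO (fluconazole in water) were diluted in medium. Plates ran 24 h at 37 °C, then resazurin for 4 h, fluorescence ex 550/em 590 nm. MIC is 50% growth inhibition by linear regression; triplicate, mean±SD.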

Mucor circinelloides = assay: Antifungal activity against Mucor circinelloides MURI1 assessed as reduction in microbial growth after 24 hrs by broth microdilution method; type: functional
Outline: as §2

Candida albicans [5] = assay: Antifungal activity against fluconazole-resistant Candida albicans DSY292 harboring Erg1l G464S/R467K/Y132 mutant assessed as reduction in microbial growth after 24 hrs by resazurin staining based spectrofluorometric method; type: functional
Outline: as §1

Fusarium sp. = assay: Antifungal activity against Fusarium sp. assessed as reduction in microbial growth […] by broth microdilution method; type: functional
Aspergillus fumigatus [6] = assay: Antifungal activity against Aspergillus fumigatus ASFU7 assessed as reduction in microbial growth after 48 hrs by resazurin staining based spectrofluorometric method; type: functional
Outline: (§4)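 A. fumigatus conidia counted by microscope and inoculated at 10^4 cells mL⁻¹ in RPMI 1640 with 0.165 M MOPS, 2% glucose and antibiotics. Drugs were dissolved in DMSO (fluconazole in water), then diluted in medium. Plates ran 48 h at 37 °C, then resazurin for 20 h, read by fluorescence at ex 550/em 590 nm. MIC is 80% growth inhibition by linear regression; triplicate, mean±SD.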

Rhizopus arrhizus [7] = assay: Antifungal activity against Rhizopus oryzae RHPOR2 assessed as reduction in microbial growth after 24 hrs by broth microdilution method; type: functional
Outline: as §2

Candida albicans [8] = assay: Antifungal activity against fluconazole-susceptible Candida albicans CAAL93 assessed as reduction in microbial growth after 24 hrs by resazurin staining based spectrofluorometric method; type: functional
Outline: as §3

Scedosporium apiospermum = assay: Antifungal activity against Scedosporium apiospermum SCAP1 assessed as reduction in microbial growth […] by broth microdilution method; type: functional
Aspergillus fumigatus [9] = assay: Antifungal activity against Aspergillus fumigatus ASFU77 assessed as reduction in microbial growth after 48 hrs by resazurin staining based spectrofluorometric method; type: functional
Outline: as §4

Candida albicans [10] = assay: Antifungal activity against Candida albicans DSY292 harboring Erg1l G464S/R467K/Y132 mutant infected in Swiss mouse assessed as survival at 15 mg/kg, po after 8 days; type: functional, organism-based; conditions: time 8.0 day
Outline: (§5)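 Swiss mice (~25 g) immunosuppressed with prednisolone 30 mg/kg s.c. one day before challenge; day 0 i.v. infection with C. albicans blastoconidia (5.10⁶ yeast/mL, 100 µL). Oral dosing 1 h post-infection, once daily for 5 days, 10 mg/kg (CAAL93) or 15 mg/kg (DSY292), vehicle 40% DMSO/25% Tween80/35% olive oil. Mice given 50% grapefruit juice ad libitum. Survival followed 14 days (log-rank Mantel-Cox).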

Aspergillus fumigatus [11] = assay: Antifungal activity against Aspergillus fumigatus ASFU76 assessed as reduction in microbial growth after 48 hrs by resazurin staining based spectrofluorometric method; type: functional
Outline: as §4

Candida albicans [12] = assay: Inhibition of sterol biosynthesis in Candida albicans CAAL93 assessed as zymosterol level at 10 ng/ml after 18 hrs by GC-MS analysis (reference value: 1.6%); type: functional; set-up: scale not given: the % may be the effect or the level left
Outline: (§6)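 C. albicans CAAL93 blastospores were grown 18 h at 35 °C with stirring in 50 mL Sabouraud broth, with drug added before incubation. Cells were pelleted and saponified in ethanolic KOH at 80 °C for 60 min, and sterols extracted with hexane. Analysis by GC-MS (EI 70 eV, splitless injection at 250 °C, helium carrier); sterols identified by fragmentation pattern.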

Candida albicans [13] = assay: Inhibition of sterol biosynthesis in Candida albicans CAAL93 assessed as episterol level at 10 ng/ml after 18 hrs by GC-MS analysis (reference value: 2%); type: functional; set-up: scale not given: the % may be the effect or the level left
Outline: as §6

Candida albicans [14] = assay: Inhibition of sterol biosynthesis in Candida albicans CAAL93 assessed as other sterols level at 10 ng/ml after 18 hrs by GC-MS analysis (Rvb < 1%); type: functional; set-up: scale not given: the % may be the effect or the level left
Outline: as §6

Candida albicans [15] = assay: Inhibition of sterol biosynthesis in Candida albicans CAAL93 assessed as eburicol level at 10 ng/ml after 18 hrs by GC-MS analysis relative to control; type: functional; set-up: scale not given: the % may be the effect or the level left
Outline: as §6

Candida albicans [16] = assay: Inhibition of sterol biosynthesis in Candida albicans CAAL93 assessed as ergosterol level at 10 ng/ml after 18 hrs by GC-MS analysis (reference value: 89.7%); type: functional; set-up: scale not given: the % may be the effect or the level left
Outline: as §6

Candida albicans [17] = assay: Inhibition of sterol biosynthesis in Candida albicans CAAL93 assessed as lanosterol level at 10 ng/ml after 18 hrs by GC-MS analysis (reference value: 1.6%); type: functional; set-up: scale not given: the % may be the effect or the level left
Outline: as §6

Candida albicans [18] = assay: Inhibition of sterol biosynthesis in Candida albicans CAAL93 assessed as fecosterol level at 10 ng/ml after 18 hrs by GC-MS analysis relative to control; type: functional; set-up: scale not given: the % may be the effect or the level left
Outline: as §6

Candida albicans [19] = assay: Inhibition of sterol biosynthesis in Candida albicans CAAL93 assessed as ergostadienol level at 10 ng/ml after 18 hrs by GC-MS analysis (reference value: 1.6%); type: functional; set-up: scale not given: the % may be the effect or the level left
Outline: as §6

Candida albicans [20] = assay: Antifungal activity against Candida albicans CAAL93 infected in Swiss mouse assessed as survival at 10 mg/kg, po after 14 days relative to control; type: functional; conditions: 336 h, time 14 day
Outline: as §5

Candida albicans [21] = assay: Inhibition of sterol biosynthesis in Candida albicans CAAL93 assessed as 14alpha-methylfecosterol level at 10 ng/ml after 18 hrs by GC-MS analysis relative to control; type: functional; set-up: scale not given: the % may be the effect or the level left
Outline: as §6

Candida albicans [22] = assay: Antifungal activity against Candida albicans DSY292 harboring Erg1l G464S/R467K/Y132 mutant infected in Swiss mouse assessed as survival at 15 mg/kg, po after 5 days; type: functional, organism-based; conditions: time 5.0 day
Outline: as §5

Candida albicans [23] = assay: Antifungal activity against Candida albicans CAAL93 infected in Swiss mouse assessed as reduction in kidney fungal burden at 10 mg/kg, po after 14 days; type: functional, organism-based; conditions: time 14.0 day

Structure (SMILES) | MIC [1] [µg/mL] | MIC [2] [µg/mL] | MIC (Rhizopus arrhizus [4]) [µg/mL] | MIC (Mucor circinelloides) [µg/mL] | MIC (Fusarium sp.) [µg/mL] | MIC (Aspergillus fumigatus [6]) [µg/mL] | MIC (Rhizopus arrhizus [7]) [µg/mL] | MIC (Scedosporium apiospermum) [µg/mL] | MIC (Aspergillus fumigatus [9]) [µg/mL] | further results
C[C@@H](n1ncc2cc(-c3ccccc3)cn2c1=O)[C@](O)(Cn1cncn1)c1ccc(F)cc1F | 0.014 | 0.013 |  |  |  |  |  |  |  | 
C[C@@H](n1ncc2cc(Br)cn2c1=O)[C@](O)(Cn1cncn1)c1ccc(F)cc1F | 0.076 | 0.251 | 4 | 8 | > 16 | 6.66 | 8 | 4 | 6.74 | MIC (Candida albicans [3]): 0.14 µg/mL; MIC (Nakaseomyces glabratus): 0.014 µg/mL; MIC (Candida albicans [5]): 0.155 µg/mL; MIC (Candida albicans [8]): 2 ng/mL
C[C@@H](c1ncncc1F)[C@](O)(Cn1cncn1)c1ccc(F)cc1F [VORICONAZOLE] | 0.24 | 0.817 |  | > 8 | 6 |  | 8 | 0.5 |  | Survival (Candida albicans [10]): inactive
C[C@@H](n1ncc2cc(-c3ccc(C#N)cc3)cn2c1=O)[C@](O)(Cn1cncn1)c1ccc(F)cc1F | 0.101 | 0.058 | 0.125 | 0.75 | 10 | > 100 | 0.25 | > 16 | > 100 | MIC (Aspergillus fumigatus [11]): > 100 µg/mL
C[C@@H](n1ncc2cc(-c3ccc([N+](=O)[O-])cc3)cn2c1=O)[C@](O)(Cn1cncn1)c1ccc(F)cc1F | 0.039 | 0.066 | 0.0625 | 0.25 | 12 |  | 0.25 | > 16 |  | 
OC(Cn1cncn1)(Cn1cncn1)c1ccc(F)cc1F [FLUCONAZOLE] | > 10 | > 3 |  |  |  |  |  |  |  | Activity (Candida albicans [12]): 2.8%; Activity (Candida albicans [13]): 8.8%; Activity (Candida albicans [14]): 7.3%; Activity (Candida albicans [15]): 2.2%; Activity (Candida albicans [16]): 57.8%; Activity (Candida albicans [17]): 13.1%; Activity (Candida albicans [18]): 2.8%; Activity (Candida albicans [19]): 3.2%; survival at 10 mg/kg (Candida albicans [20]): 100%; Activity (Candida albicans [21]): 2%; Survival (Candida albicans [22]): inactive; Activity (Candida albicans [23]): Active
CCC(C)n1ncn(-c2ccc(N3CCN(c4ccc(OCC5COC(Cn6cncn6)(c6ccc(Cl)cc6Cl)O5)cc4)CC3)cc2)c1=O (configuration not stated) [ITRACONAZOLE] |  |  | 0.19 | 0.19 | > 16 | 0.5 | 1.12 | 0.5 | > 100 | 
CC[C@@H]([C@H](C)O)n1ncn(-c2ccc(N3CCN(c4ccc(OC[C@@H]5CO[C@@](Cn6cncn6)(c6ccc(F)cc6F)C5)cc4)CC3)cc2)c1=O [POSACONAZOLE] |  |  | 0.19 | 0.19 | > 8 |  | 0.5 | 1.25 |  | 
C[C@@H](n1ncc2cccn2c1=O)[C@](O)(Cn1cncn1)c1ccc(F)cc1F | 1.15 | 0.625 | 4 | 16 | > 16 |  | 8 | > 16 |  | 
C[C@@H]1[C@H](O)[C@@H](C)/C=C/C=C/C=C/C=C/C=C/C=C/C=C/[C@H](O[C@@H]2O[C@H](C)[C@@H](O)[C@H](N)[C@@H]2O)C[C@@H]2O[C@](O)(C[C@@H](O)C[C@@H](O)[C@H](O)CC[C@@H](O)C[C@@H](O)CC(=O)O[C@H]1C)C[C@H](O)[C@H]2C(=O)O [AMPHOTERICIN B] |  |  | 0.19 | 0.19 | 12 |  | 0.5 | > 8 |  | 
